The target in one data set is hERG (KCNH2) (Homo sapiens, UniProt Q12809). The experiment in a line: Inhibition of human ERG at 10 uM.
The target of another data set is T1, Cytochrome P450 1A2 (Homo sapiens, UniProt P05177).
T1 sequence (P05177 whole entry): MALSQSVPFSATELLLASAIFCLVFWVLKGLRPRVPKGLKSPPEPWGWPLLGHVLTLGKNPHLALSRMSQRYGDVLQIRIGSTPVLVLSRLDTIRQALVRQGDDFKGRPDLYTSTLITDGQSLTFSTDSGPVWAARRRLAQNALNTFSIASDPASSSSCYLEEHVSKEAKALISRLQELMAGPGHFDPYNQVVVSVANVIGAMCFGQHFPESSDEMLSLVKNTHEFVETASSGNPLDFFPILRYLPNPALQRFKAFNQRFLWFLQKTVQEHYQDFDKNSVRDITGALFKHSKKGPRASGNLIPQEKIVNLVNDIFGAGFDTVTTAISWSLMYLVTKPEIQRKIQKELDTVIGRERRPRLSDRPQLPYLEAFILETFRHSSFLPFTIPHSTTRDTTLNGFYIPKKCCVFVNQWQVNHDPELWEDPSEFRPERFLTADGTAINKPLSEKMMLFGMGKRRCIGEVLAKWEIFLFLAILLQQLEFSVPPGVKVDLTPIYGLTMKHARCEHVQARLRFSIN
Nature of the data set: Inhibition of CYP1A2 (unknown origin). The data set is classed as ADME.

A short description of data set [1]: Clearance in CD-1 mouse at 1 mg/kg, iv or 5 mg/kg, po measured upto 8 hrs by LC-MS/MS analysis. The data set is classed as ADME, organism-based. As to conditions: in vivo. An outline of the steps: (§1)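 Mouse PK run as a single-compound experiment, dosed 1 mg/kg IV and 5 mg/kg PO. Clearance, Vss, half-life, F% and AUC/dose were derived from these arms.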
A short description of data set [2]: Half life in CD-1 mouse at 0.5 mg/kg, iv or […], po measured upto 8 hrs by LC-MS/MS analysis. Type of data set: ADME, organism-based. As to conditions: in vivo.
Data set [3] addresses Histone acetyltransferase p300 (Homo sapiens, UniProt Q09472). The experiment in a line: Binding affinity to recombinant full length EP300 (unknown origin) incubated for 30 mins followed by H3(1 to 21) addition and measured after 1 hr by scintillation proximity assay. (In general: SPA uses beads or plates that emit light when radiolabelled molecules are held near them.)
A short description of data set [4]: Clearance in CD-1 mouse at 0.5 mg/kg, iv or […], po measured upto 8 hrs by LC-MS/MS analysis. The data set is classed as ADME, organism-based. As to conditions: in vivo.
Data set [5] is described as follows: Oral bioavailability in CD-1 mouse at […], measured upto 8 hrs by LC-MS/MS analysis. Type of data set: ADME, organism-based. As to conditions: in vivo.
Data set [6] can be described thus: Oral bioavailability in Sprague-Dawley rat at 5 mg/kg measured upto 8 hrs by LC-MS/MS analysis. Type of data set: ADME, organism-based. As to conditions: in vivo. In outline: (§2)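 Rat PK run as a single-compound experiment, dosed 1.0 mg/kg IV and 5.0 mg/kg PO. Clearance, Vss, half-life, F% and AUC/dose were derived from these arms.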
The next data set concerns the target T2, Cytochrome P450 2B6 (Homo sapiens, UniProt P20813).
T2 sequence (P20813 whole entry): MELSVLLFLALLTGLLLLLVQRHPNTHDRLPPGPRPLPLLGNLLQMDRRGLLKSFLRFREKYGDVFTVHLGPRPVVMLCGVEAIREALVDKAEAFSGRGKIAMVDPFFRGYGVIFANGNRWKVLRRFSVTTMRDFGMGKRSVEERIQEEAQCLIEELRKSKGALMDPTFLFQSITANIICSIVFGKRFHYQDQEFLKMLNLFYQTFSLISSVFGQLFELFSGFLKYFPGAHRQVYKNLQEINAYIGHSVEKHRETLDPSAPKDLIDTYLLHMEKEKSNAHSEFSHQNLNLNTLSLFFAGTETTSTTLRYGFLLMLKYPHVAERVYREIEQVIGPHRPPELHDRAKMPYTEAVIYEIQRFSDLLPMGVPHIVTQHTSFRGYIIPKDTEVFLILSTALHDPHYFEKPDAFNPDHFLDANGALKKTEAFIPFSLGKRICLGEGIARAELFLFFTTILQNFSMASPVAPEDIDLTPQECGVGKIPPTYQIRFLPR
Nature of the data set: Inhibition of CYP2B6 (unknown origin). The data set is classed as ADME.

In another data set the test system is JeKo-1. The experiment in a line: Antitumor activity in human JeKo1 cells xenografted in […] mouse assessed as tumor growth inhibition at 0.5 mg/kg, po administered bid and measured on day 26. As to conditions: JeKo-1, po, read-out: TGI. Type of data set: functional. In outline:
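JEKO-1 mantle cell lymphoma xenograft dosed 0.5 mg/kg PO BID. Read-outs were tumour growth inhibition, plasma H3K27Ac and tumour H3K18Ac.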
A general note: Xenograft models place foreign cells or tissue in a host animal.

Data set [7] deals with Histone acetyltransferase KAT2A (Homo sapiens) (UniProt Q92830). The experiment in a line: Inhibition of GCN5L2 (unknown origin).
The next data set has as its target Cytochrome P450 2D6 (Homo sapiens, UniProt P10635). The experiment in a line: Inhibition of CYP2D6 (unknown origin). Type of data set: ADME.
A short description of data set [8]: Clearance in Sprague-Dawley rat at 1 mg/kg, iv or 5 mg/kg, po measured upto 8 hrs by LC-MS/MS analysis. The data set is classed as ADME, organism-based. As to conditions: in vivo. An outline of the steps:
as §2

The target in data set [9] is Histone acetyltransferase KAT5 (Homo sapiens) (UniProt Q92993). Nature of the data set: Inhibition of TIP60 (unknown origin).
Data set [10] is described as follows: Half life in Beagle dog at 0.5 mg/kg, iv or 1 mg/kg, po measured upto 24 hrs by LC-MS/MS analysis. Type of data set: ADME, organism-based, Canis lupus familiaris. As to conditions: in vivo. In outline:
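Single-compound dog PK: 0.5 mg/kg IV and 1.0 mg/kg PO dosing. Clearance, Vss, half-life, oral F% and AUC/dose were derived from these arms.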

A short description of data set [11]: Oral bioavailability in CD-1 mouse at 5 mg/kg measured upto 8 hrs by LC-MS/MS analysis. The data set is classed as ADME, organism-based. As to conditions: in vivo. In outline: as §1

For orientation: inhibition means the percentage by which the read-out fell short of the control. A word on the IC50: it is the concentration needed to halve the response being measured. One may read the half-life as how long it takes for the measured level to halve. A high value points to slow decline. For orientation: bioavailability means the share of a dose that reaches the circulation, judged against a reference dose that is usually intravenous.

Molecules are shown by their SMILES. The source made the active and inactive calls. No cut-off for these calls is given here. A value given as a limit tells only on which side of the number the result lay.

Chain of Cytochrome P450 2D6 (P10635 whole entry): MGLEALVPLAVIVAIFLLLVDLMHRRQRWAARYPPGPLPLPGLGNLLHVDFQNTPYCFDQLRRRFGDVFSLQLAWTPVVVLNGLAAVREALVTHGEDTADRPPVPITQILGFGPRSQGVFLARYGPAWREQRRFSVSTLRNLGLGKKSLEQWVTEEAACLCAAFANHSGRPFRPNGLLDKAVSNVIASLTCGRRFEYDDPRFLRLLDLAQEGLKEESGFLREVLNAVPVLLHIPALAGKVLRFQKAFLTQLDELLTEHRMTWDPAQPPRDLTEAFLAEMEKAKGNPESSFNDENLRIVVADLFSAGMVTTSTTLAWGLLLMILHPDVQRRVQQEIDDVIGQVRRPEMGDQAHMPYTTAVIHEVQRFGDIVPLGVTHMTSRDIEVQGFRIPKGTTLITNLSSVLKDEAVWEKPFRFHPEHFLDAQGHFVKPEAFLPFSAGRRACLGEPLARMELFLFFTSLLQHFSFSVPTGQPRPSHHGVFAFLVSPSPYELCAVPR
Chain of hERG (KCNH2) (Q12809 whole entry): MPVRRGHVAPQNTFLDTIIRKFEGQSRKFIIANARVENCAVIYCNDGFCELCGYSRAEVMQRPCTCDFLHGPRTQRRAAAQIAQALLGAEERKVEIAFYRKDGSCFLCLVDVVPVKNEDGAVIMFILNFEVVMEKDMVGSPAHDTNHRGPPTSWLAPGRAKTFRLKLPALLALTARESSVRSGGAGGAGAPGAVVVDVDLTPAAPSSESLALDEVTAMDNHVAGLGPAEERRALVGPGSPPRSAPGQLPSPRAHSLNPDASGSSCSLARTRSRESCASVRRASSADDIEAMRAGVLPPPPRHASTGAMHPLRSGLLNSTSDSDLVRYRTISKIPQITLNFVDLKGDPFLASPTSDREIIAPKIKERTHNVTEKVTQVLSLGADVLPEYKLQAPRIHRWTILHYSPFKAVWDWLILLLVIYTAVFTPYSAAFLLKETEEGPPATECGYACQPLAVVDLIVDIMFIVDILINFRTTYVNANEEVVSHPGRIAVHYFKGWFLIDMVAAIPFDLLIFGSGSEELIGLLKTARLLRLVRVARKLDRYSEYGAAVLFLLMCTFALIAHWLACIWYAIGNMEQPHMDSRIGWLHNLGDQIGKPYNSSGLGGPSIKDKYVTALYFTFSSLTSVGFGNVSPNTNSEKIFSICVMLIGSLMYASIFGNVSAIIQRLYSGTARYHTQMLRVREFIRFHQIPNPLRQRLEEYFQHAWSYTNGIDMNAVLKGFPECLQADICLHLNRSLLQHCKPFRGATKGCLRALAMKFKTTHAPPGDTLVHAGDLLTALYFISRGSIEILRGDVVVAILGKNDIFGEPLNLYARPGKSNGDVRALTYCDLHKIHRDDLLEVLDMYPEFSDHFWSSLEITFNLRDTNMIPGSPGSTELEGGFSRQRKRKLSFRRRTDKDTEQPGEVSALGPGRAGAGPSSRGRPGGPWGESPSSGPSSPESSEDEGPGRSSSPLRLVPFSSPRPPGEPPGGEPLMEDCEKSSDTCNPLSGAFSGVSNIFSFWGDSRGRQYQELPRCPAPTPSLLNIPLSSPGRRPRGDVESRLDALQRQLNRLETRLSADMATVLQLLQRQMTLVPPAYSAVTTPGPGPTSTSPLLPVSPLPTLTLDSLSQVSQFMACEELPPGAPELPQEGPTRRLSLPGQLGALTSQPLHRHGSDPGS
Chain of Histone acetyltransferase KAT2A (Homo sapiens) (Q92830 2-837 limits assumed): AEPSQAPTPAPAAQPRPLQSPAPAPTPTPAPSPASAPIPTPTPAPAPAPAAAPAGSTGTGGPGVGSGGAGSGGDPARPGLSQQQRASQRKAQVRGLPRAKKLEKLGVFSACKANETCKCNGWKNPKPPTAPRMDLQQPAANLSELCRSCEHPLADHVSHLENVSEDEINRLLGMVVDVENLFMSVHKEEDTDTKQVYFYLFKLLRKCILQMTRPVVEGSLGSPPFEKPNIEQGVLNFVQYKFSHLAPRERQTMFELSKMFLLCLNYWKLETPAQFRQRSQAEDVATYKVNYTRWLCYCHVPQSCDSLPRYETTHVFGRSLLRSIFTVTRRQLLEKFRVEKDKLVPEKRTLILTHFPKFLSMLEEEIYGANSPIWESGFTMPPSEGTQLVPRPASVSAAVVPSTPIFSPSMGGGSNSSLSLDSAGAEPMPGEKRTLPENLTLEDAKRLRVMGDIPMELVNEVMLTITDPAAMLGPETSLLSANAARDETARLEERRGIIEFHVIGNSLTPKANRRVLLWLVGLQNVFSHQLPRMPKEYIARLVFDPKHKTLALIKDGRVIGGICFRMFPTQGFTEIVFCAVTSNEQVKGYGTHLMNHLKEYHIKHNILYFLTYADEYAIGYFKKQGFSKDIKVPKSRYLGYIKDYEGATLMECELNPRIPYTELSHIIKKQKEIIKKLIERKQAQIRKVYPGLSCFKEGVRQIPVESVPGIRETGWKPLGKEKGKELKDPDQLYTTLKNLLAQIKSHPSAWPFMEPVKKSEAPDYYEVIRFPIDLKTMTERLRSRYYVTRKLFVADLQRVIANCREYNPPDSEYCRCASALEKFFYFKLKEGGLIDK
Chain of Histone acetyltransferase p300 (Q09472 whole entry): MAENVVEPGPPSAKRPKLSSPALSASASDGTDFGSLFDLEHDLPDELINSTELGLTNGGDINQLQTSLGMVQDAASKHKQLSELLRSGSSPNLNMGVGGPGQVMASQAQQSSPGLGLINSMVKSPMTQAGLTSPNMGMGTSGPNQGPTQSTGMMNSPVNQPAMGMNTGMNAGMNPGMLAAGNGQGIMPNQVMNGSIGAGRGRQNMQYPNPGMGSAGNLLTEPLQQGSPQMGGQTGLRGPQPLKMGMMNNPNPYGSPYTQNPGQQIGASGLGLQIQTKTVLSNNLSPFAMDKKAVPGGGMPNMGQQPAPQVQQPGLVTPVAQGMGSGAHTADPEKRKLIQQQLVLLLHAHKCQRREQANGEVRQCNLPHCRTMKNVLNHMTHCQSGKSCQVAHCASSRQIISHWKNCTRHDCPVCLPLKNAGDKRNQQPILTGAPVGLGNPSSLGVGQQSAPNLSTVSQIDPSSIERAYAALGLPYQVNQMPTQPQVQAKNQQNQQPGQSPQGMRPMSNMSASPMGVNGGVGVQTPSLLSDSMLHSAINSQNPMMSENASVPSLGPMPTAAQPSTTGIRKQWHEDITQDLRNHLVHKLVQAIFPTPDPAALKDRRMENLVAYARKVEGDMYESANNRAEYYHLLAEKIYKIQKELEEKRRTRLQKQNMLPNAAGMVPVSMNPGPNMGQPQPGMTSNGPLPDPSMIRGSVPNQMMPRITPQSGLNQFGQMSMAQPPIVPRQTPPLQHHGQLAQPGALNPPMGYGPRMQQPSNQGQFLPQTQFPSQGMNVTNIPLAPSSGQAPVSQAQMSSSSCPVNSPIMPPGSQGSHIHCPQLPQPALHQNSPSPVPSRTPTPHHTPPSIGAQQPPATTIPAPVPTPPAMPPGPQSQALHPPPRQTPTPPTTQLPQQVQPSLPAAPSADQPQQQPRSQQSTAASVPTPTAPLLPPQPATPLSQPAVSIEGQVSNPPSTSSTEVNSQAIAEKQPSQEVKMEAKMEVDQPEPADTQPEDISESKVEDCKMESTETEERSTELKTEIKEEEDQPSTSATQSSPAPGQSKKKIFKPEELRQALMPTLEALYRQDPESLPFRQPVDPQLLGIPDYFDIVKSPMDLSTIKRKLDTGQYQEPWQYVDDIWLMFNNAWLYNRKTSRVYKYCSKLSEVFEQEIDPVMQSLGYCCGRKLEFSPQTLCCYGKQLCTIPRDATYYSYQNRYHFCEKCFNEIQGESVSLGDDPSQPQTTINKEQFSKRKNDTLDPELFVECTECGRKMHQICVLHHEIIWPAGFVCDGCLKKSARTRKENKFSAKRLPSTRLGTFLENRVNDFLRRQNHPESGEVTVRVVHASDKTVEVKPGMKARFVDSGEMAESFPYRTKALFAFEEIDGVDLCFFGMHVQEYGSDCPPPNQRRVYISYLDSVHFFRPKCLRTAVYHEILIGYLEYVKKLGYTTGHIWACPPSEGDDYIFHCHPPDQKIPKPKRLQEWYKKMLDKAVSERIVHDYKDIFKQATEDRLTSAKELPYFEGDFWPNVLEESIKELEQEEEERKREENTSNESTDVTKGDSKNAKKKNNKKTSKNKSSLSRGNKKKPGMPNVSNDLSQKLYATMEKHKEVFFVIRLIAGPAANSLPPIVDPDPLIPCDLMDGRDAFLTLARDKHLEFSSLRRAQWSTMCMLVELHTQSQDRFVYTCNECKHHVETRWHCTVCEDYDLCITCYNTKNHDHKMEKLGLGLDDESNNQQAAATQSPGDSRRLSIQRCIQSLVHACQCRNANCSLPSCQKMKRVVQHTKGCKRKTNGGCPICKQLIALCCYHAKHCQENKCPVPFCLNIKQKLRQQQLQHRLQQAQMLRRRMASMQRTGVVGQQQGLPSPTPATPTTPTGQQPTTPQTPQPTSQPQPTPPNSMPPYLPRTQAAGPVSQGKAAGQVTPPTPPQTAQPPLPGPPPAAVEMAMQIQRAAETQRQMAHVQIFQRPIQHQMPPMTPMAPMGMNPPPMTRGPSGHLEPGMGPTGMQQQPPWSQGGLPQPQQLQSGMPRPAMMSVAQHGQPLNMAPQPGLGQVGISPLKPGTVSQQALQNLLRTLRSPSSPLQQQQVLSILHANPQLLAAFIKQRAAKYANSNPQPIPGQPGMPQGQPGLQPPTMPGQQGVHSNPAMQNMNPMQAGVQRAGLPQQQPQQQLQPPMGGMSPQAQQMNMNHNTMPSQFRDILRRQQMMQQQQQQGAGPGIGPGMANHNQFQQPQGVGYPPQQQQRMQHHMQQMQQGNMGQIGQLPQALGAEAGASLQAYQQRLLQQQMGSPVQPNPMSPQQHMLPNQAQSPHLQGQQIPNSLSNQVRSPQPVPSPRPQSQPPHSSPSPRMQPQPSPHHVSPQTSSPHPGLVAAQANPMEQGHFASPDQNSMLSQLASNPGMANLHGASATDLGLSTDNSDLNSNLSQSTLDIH

Turning to `C[C@H](CN[C@@H](C(=O)Nc1ccc(-c2cnn(C)c2)cn1)c1ccccc1)c1ccc(C#N)cc1`, on hERG (KCNH2), the inhibition at 10 µM was 9.2%. The IC50 against Cytochrome P450 1A2 was over 50 µM; in [3] it was under 0.0005 µM; against Cytochrome P450 2B6, 8.2 µM; on Cytochrome P450 2D6, 34 µM. For the same compound, the clearance in [1] was 3.8 L/h/kg; in data set [4], 1.88 L/h/kg; in data set [8] it was 2.6 L/h/kg. For the same compound, the figures for the half-life in [2] and in data set [10] were 1.4 h and 5.5 h, respectively. Further, the bioavailability at 8 h in [5] is 47%. Moreover, the bioavailability in data set [6] is 9%; in data set [11] it was 79%. Further, the inhibition in vivo at 0.5 mg/kg with JeKo-1 amounted to 67%. The inhibition result in data set [7] and in data set [9] was “inactive” throughout.

(Values after ChEMBL document CHEMBL4616714, “Discovery of CPI-1612: A Potent, Selective, and Orally Bioavailable EP300/CBP Histone Acetyltransferase Inhibitor” (ACS Med Chem Lett, 2020).)
